In ChEMBL document CHEMBL4190223, “Natural Products Discovered in a High-Throughput Screen Identified as Inhibitors of RGS17 and as Cytostatic and Cytotoxic Agents for Lung and Prostate Cancer Cell Lines” (J Nat Prod, 2017):
pIC50: −log10 of the molar value. Activity calls are given as the source filed them. The rule behind the calls is not given here.

Legend:
[1] = test system: HEK293; assay: Inhibition of Galphao interaction with GFP-fused RGS17 (unknown origin) deltaN mutant expressed in HEK293 cells assessed as disruption of RGS17 localization at cell membranes at 100 uM up to 30 mins by confocal microscopic analysis; format: cell-based; conditions: Homo sapiens
Method in brief: (§1)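 HEK293T cells plated at 25 000 per well on poly-D-lysine glass and kept overnight at 37 °C, 5% CO2. Next day cotransfected with hGαo (pcDNA3.1) and GFP-RGS17 N (Lipofectamine 2000). After 24 h, cells moved to serum-free, phenol-red-free DMEM and given compound (final 0.07–0.8% DMSO). Live confocal imaging; ImageJ cross-sectional intensity analysis, each T=final image normalised to the T=0 maximum.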

[2] = test system: HEK293; assay: Inhibition of Galphao interaction with GFP-fused RGS17 (unknown origin) deltaN mutant expressed in HEK293 cells assessed as increase in RGS17 deltaN mutant localization at cytoplasm at 100 uM up to 30 mins by confocal microscopic analysis; format: cell-based; conditions: Homo sapiens; method in brief: as §1
[3] = test system: HEK293; assay: Induction of morphological changes in HEK293 cells assessed as cell shrinkage at 100 uM measured over 30 mins; format: cell-based; conditions: human, hek293, 0.5 h
[4] = biological target: T1, Regulator of G-protein signaling 17 (Homo sapiens) (UniProt Q9UGC6); assay: Binding affinity to RGS17 (unknown origin) assessed as covalent adduct formation at 100 uM after 72 hrs by ESI-MS analysis
T1 sequence (whole entry): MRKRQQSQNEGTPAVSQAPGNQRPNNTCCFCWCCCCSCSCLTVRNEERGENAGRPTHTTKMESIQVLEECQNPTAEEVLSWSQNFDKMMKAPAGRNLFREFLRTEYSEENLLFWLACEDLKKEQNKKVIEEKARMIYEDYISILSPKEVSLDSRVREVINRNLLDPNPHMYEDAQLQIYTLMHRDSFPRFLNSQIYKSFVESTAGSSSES
Method in brief: (§2)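 RGS17 N (1ZV4 construct, 20 μM) in 25 mM HEPES, 100 mM NaCl, 5% DMSO, pH 8, incubated with or without 100 μM compound at 4 °C for 72 h. Then dialysed twice against 25 mM NH4HCO3 at 4 °C for 24 h to strip noncovalent ligand, followed by ESI-TOF mass analysis for adducted species.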

[5] = test system: HEK293; assay: Inhibition of Galpha0 interaction with GFP-fused RGS17 (unknown origin) deltaN mutant expressed in HEK293 cells assessed as increase in RGS17 deltaN mutant localization at cytoplasm at 100 uM up to 5 mins by confocal microscopic analysis; format: cell-based; conditions: Homo sapiens
Method in brief: (§3)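 HEK293T cells plated at 25 000/well on poly-D-lysine glass-bottom wells and co-transfected (Lipofectamine 2000) with hGαo and N-terminal GFP-fused RGS17 ΔN. After 24 h, switched to serum-free, phenol-red-free DMEM and compound added (0.07–0.8% DMSO final). Imaged by confocal microscopy; cross-sectional fluorescence profiles at T=0 and T=final, each pair normalised to the highest T=0 intensity.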

[6] = test system: PC-3; assay: Growth inhibition of E-cadherin expressing human PC3 cells after 1 hr by sulforhodamine B assay; format: functional, cell-based
[7] = test system: HEK293; assay: Inhibition of Galphao interaction with GFP-fused RGS17 (unknown origin) deltaN mutant expressed in HEK293 cells assessed as increase in RGS17 deltaN mutant localization at cytoplasm at 10 uM up to 5 mins by confocal microscopic analysis; format: cell-based; conditions: Homo sapiens; method in brief: as §3
[8] = organism: Homo sapiens; assay: Growth inhibition of human TEM4-18 cells after 1 hr by sulforhodamine B assay; format: functional
[9] = biological target: T1, Regulator of G-protein signaling 17 (Homo sapiens); assay: Binding affinity to RGS17 (unknown origin) assessed as change in melting temperature by differential scanning fluorimetry
[10] = biological target: T1, Regulator of G-protein signaling 17 (Homo sapiens); assay: (§4) Inhibition of wild type GST-tagged RGS17 (unknown origin) interaction with biotinylated Galphao after 30 mins in presence of AMF and GDP by AlphaScreen assay
Method in brief: (§5)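 AlphaScreen assay: RGS17 (WT or C117A) on anti-GST beads, 10 nM final, preincubated 30 min with compound (half-log series, 100 μM to 1 nM final). Gαo-biotin on streptavidin beads then added with AMF and GDP, 10 nM final. Negative controls lacked AMF. Data n = 3, run at least in duplicate.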

[11] = biological target: T2, Regulator of G-protein signaling 17 (Homo sapiens, UniProt Q9UGC6); assay: as §4; method in brief: as §5
T2 sequence (Q9UGC6 whole entry): T1 sequence (whole entry)

[12] = test system: A549; assay: Growth inhibition of human A549 cells measured every 2 hrs over 6 days by live cell imaging based method; format: functional
Method in brief: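 A549 cells harvested by trypsin, plated at 1000 cells/well in 24-well plates, left overnight to attach, then treated in triplicate with compound or matched DMSO (≤0.2% final). Confluence imaged live every 2 h over 6 days. Change in confluence relative to DMSO plotted against concentration. IC50 taken from a linear regression of each curve at 0.5 relative growth.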

[13] = biological target: T1, Regulator of G-protein signaling 17 (Homo sapiens); assay: Inhibition of RGS17 (unknown origin)-mediated CREB phosphorylation
[14] = biological target: Regulator of G-protein signaling 17 (Homo sapiens, UniProt Q9UGC6, C117A); assay: Inhibition of RGS17 (unknown origin) C117A mutant interaction with biotinylated Galphao after 30 mins in presence of AMF and GDP by AlphaScreen assay; method in brief: as §5
Chain of Regulator of G-protein signaling 17 (Homo sapiens, UniProt Q9UGC6, C117A) (Q9UGC6 whole entry C117A): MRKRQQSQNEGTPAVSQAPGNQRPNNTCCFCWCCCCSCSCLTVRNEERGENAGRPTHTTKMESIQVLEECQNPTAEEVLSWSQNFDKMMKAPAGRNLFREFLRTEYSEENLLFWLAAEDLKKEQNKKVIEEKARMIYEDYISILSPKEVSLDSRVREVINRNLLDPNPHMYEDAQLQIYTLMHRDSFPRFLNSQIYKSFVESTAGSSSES

[15] = test system: HEK293; assay: Induction of morphological changes in HEK293 cells assessed as plasma membrane blebbing at 100 uM; format: cell-based; conditions: human, hek293, 100 µM
[16] = test system: RWPE-1; assay: Growth inhibition of human RWPE1 cells at 31.6 to 56.2 uM after 1 hr by sulforhodamine B assay; format: cell-based; conditions: rwpe-1, 1 h
[17] = test system: HEK293; assay: Inhibition of Galphao interaction with GFP-fused RGS17 (unknown origin) deltaN mutant expressed in HEK293 cells assessed as increase in RGS17 deltaN mutant localization at cytoplasm at 10 uM up to 20 mins by confocal microscopic analysis; format: cell-based; conditions: Homo sapiens; method in brief: as §3
[18] = biological target: T1, Regulator of G-protein signaling 17 (Homo sapiens); assay: Binding affinity to RGS17 (unknown origin) assessed as molecular weight of covalent adduct at 100 uM after 72 hrs by ESI-MS analysis (reference value: 16232 Da); method in brief: as §2
[19] = Solubility of the compound in aqueous buffer solution; format: physicochemical
[20] = test system: HEK293; assay: Induction of morphological changes in HEK293 cells assessed as cell shrinkage at 100 uM; format: cell-based; conditions: human, hek293, 100 µM
[21] = Thiol reactivity of the compound assessed as cysteine adduct formation at 100 uM after 4 hrs in presence of N-Acetylcysteine by Ellman's method; format: physicochemical
Method in brief: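 Ellman assay: N-acetylcysteine (100 μM) incubated with compound (100 μM, 1:1) for 4 h at 37 °C. DTNB (1 mM) then added and absorbance read at 412 nm against N-acetylcysteine alone; N-ethylmaleimide as thiol-reactive control; n = 3.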

[22] = test system: PC-3; assay: Growth inhibition of E-cadherin expressing human PC3 cells transfected with RGS17 at 31.6 to 56.2 uM after 1 hr by sulforhodamine B assay; format: functional, cell-based
[23] = biological target: T1, Regulator of G-protein signaling 17 (Homo sapiens); assay: Binding affinity to RGS17 (unknown origin) assessed as change in chemical shift perturbations by NMR spectroscopic analysis
[24] = biological target: T2, Regulator of G-protein signaling 17; assay: Inhibition of RGS17 (unknown origin) GAP activity in presence of GTP by malachite green dye based assay
[25] = biological target: Guanine nucleotide-binding protein G(o) subunit alpha (Homo sapiens) (UniProt P09471); assay: Binding affinity to Galphao (unknown origin) assessed as change in melting temperature by differential scanning fluorimetry
Chain of Guanine nucleotide-binding protein G(o) subunit alpha (Homo sapiens) (P09471 2-354 limits assumed): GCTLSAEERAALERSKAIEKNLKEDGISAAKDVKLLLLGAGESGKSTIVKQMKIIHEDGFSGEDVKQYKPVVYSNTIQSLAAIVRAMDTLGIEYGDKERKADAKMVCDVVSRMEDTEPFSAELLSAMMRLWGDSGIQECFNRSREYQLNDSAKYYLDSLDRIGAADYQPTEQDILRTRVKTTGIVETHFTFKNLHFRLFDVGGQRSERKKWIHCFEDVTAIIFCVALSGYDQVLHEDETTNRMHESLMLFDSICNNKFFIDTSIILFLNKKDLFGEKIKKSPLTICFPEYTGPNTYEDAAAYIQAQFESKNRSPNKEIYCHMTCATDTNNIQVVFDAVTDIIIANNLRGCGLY

[26] = test system: HEK293; assay: Inhibition of Galphao interaction with GFP-fused RGS17 (unknown origin) deltaN mutant expressed in HEK293 cells assessed as increase in RGS17 deltaN mutant localization at cytoplasm at 100 uM up to 20 mins by confocal microscopic analysis; format: cell-based; conditions: Homo sapiens; method in brief: as §1
[27] = test system: A549; assay: Growth inhibition of human A549 cells up to 1 uM measured every 2 hrs over 6 days by live cell imaging based method; format: functional
Method in brief: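 A549 cells trypsinised, counted and seeded at 1000 per well in 24-well plates, then allowed to attach overnight. Treated in triplicate up to 1 μM compound (≤0.2% DMSO, matched DMSO control). Confluence imaged every 2 h for 6 days by live-cell imaging. Confluence change relative to DMSO plotted against concentration; IC50 from linear regression at 0.5 relative growth.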

[28] = test system: HEK293; assay: Inhibition of Galphao interaction with GFP-fused RGS17 (unknown origin) deltaN mutant expressed in HEK293 cells assessed as increase in RGS17 deltaN mutant localization at cytoplasm at 10 uM up to 30 mins by confocal microscopic analysis; format: cell-based; conditions: Homo sapiens; method in brief: as §1
[29] = biological target: T1, Regulator of G-protein signaling 17 (Homo sapiens); assay: Inhibition of Galphao interaction with GFP-fused full length RGS17 (unknown origin) expressed in HEK293 cells assessed as disruption of RGS17 localization at cell membranes at 100 uM after 10 mins by confocal microscopic analysis; format: cell-based
Method in brief: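 HEK293T cells co-transfected with hGαo and N-terminal GFP-fused full-length RGS17, then treated with 100 μM compound in serum-free, phenol-red-free DMEM. RGS17 membrane localisation followed by confocal imaging at 0 and 10 min.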

Row | Compound | Activity [4] | inhibition [5] | growth inhibition (GI) [6] | inhibition [7] | growth inhibition (GI) [8] | Activity [9] | inhibition [10] | pIC50 [11] | pIC50 [12] | inhibition [13] | pIC50 [14] | Activity [15] | growth inhibition (GI) [16] | Activity [18] [Da] | Activity [20] | Activity [21] | growth inhibition (GI) [22] | Activity [23] | pIC50 [24] | inhibition [28] | other results
1 | Cc1ccc(-n2sc(=O)n(Cc3ccc(F)cc3)c2=O)cc1 |  |  |  |  |  |  |  |  |  |  |  |  |  |  |  |  |  |  |  |  | inhibition [1]: inactive; inhibition [2]: inactive; Activity [3]: Toxic
2 | CC1=C(O)C(=O)C=C2C1=CC=C1[C@@]2(C)CC[C@@]2(C)[C@@H]3C[C@](C)(C(=O)O)CC[C@]3(C)CC[C@]12C [CELASTROL] | Active | Active | Dose-dependent effect | Active | Dose-dependent effect | inactive | Dose-dependent effect | 4.98 | 6.16 | inactive | < 4.00 | Non-Toxic | Toxic | 16200 | Non-Toxic | Not Active | inactive | inactive |  |  | inhibition [17]: Active; solubility [19]: Insoluble
3 | CC(C)=CCC[C@]1(C)C=Cc2c(O)c3c(c(CC=C(C)C)c2O1)O[C@]12C(=C[C@@H]4C[C@H]1C(C)(C)O[C@@]2(C/C=C(/C)C(=O)O)C4=O)C3=O [GAMBOGIC ACID] |  |  |  |  |  |  |  |  |  |  |  |  |  |  |  |  |  |  | 5.00 |  | Activity [25]: Active
4 | O=c1c(-c2cc(O)c(O)c(O)c2)coc2cc(O)c(O)c(O)c12 [IRIGENOL] | inactive |  |  |  |  | inactive | Dose-dependent effect | 4.33 |  |  | 4.09 | Non-Toxic |  | 16200 | Non-Toxic | Active |  | inactive | 4.46 | Active | inhibition [26]: Active; growth inhibition (GI) [27]: inactive
5 | C[n+]1cc2c3c(ccc2c2ccc4cc5c(cc4c21)OCO5)OCO3 [SANGUINARIUM] | inactive | Active | Dose-dependent effect | Active | Dose-dependent effect | inactive | Dose-dependent effect | 4.14 | 6.21 | inactive | < 4.00 | Non-Toxic | Toxic | 16200 | Non-Toxic | Active | inactive | inactive | 4.92 | Active | inhibition [29]: inactive
